Measured values published in ChEMBL document CHEMBL4513216, “Probing the Open Global Health Chemical Diversity Library for Multistage-Active Starting Points for Next-Generation Antimalarials” (ACS Infect Dis, 2020).

Test: Toxicity liver stage against HepG2, at 10uM
Type: cell-based
Design: test concentration 10 uM, cell line HepG2-A16-CD81EGFP
Details: human, HepG2-A16-CD81EGFP cells; read-out: INHIBITION
In short: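 Uninfected HepG2-A16-CD81EGFP cells, 3 × 10^3 per well, 1536-well, plated on prespotted compound at 10 μM final, parasite-free screening media added to match infected plates; puromycin 10 μM positive, DMSO 0.5% negative; run in parallel with 48 h PbLuc assay at 37 °C, 5% CO2; viability by CellTiter-Glo luminescence, normalized to controls.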

| SMILES | cytotoxicity at 10 µM [%] |
| --- | --- |
| NC(=O)C1CCN(C(=O)CCSCc2ccc(Cl)c(Cl)c2)CC1 | -1.35 |
| c1ccc(CN2CCC3(CC2)Nc2ccccc2CO3)cc1 | -0.719 |
| Fc1ccc(OCc2nnc([C@H]3CCN(Cc4ccccn4)C3)o2)cc1 | 0.413 |
| Cc1nn(-c2ccccn2)c(C)c1[C@@H]1C=C[C@@H](NC(=O)NC(C)C)C1 | 1.52 |
| O=C1c2ncccc2C(CCO)N1Cc1ccccc1 (configuration not stated) | -4.26 |
| COc1cccc(N2CCN(C(=O)COc3c(C)occc3=O)CC2)c1 | -1.29 |
| COCCn1/c(=N\C(=O)CN(C)S(C)(=O)=O)sc2cc(OC)ccc21 | -7.93 |
| O=C(NCC(O)c1cccs1)c1ccco1 (configuration not stated) | -14.7 |
| Cc1oncc1C(=O)N1CC2CC1(C(=O)NCc1ccco1)C2 | 4.76 |
| Cn1cc(CN2CC[C@H]3[C@H]2CC(=O)N3Cc2ccncc2)cn1 | -5.87 |
| Cc1ccc(CNC(=O)c2nc3c(o2)CN(c2ncccn2)C3)o1 | -5.58 |
| O=C(NC1CCc2[nH]c(=O)ccc2C1)C1CCOCC1 (configuration not stated) | 1.42 |
| CCS(=O)(=O)N1CCC2(CN(C(=O)c3cscn3)C2)C1 | 10.8 |
| O=c1cc(CN2CCCC2)nc2n1CCCN(CC1CCOCC1)C2 | 9.97 |
| O=C(c1cscn1)N1C[C@@H](Oc2cccnc2)[C@H]2OCCC[C@H]21 | 7.77 |
| NC(=O)C1CCN(c2nc3nccc(-c4ccccn4)c3c(=O)[nH]2)CC1 | -9.24 |
| Cc1ccc(NCc2nc3n(n2)CCCCC3)c(C)c1 | 4.7 |
| Cc1c(S(=O)(=O)N2CCOCC2)cc2c(C)cc(=O)n3c2c1CCC3 | 3.36 |
| CSCc1cccc(S(=O)(=O)N2CCCCCC2)c1 | 6.91 |
| COc1c(C(=O)NCc2cccnc2)nnn1Cc1ccccc1 | 12.5 |
| CNc1cncc(C2CCCN2C(=O)Cn2ccnc2C)n1 (configuration not stated) | -4.31 |
| CS(=O)(=O)N1CCC(n2nnn(-c3ccccc3)c2=O)CC1 | 2.58 |
| Oc1cc(-c2nccs2)nc(C2CCN(Cc3cccs3)CC2)n1 | 16.7 |

| SMILES | cytotoxicity at 10 µM [%] |
| --- | --- |
| CN(C(=O)c1cc(F)ccc1F)[C@@H]1CC[C@@H](O)[C@@H]1O | -0.822 |
| CS(=O)(=O)N1CCC(c2ccncn2)CC1 | 6.77 |
| Cn1nccc1CCC(=O)N1CCOC(c2cnccn2)C1 (configuration not stated) | -25.9 |
| Cc1cc(-c2ccc(C(=O)O)cc2)nc(C2CCN(C(C)C)CC2)n1 | -26.3 |
| Oc1nc(-c2cnccn2)nc2c1CCN(Cc1ccccn1)C2 | 1.51 |
| O=C(c1ccc(Cl)s1)N1CCC2(COc3ncccc3S(=O)(=O)N2)C1 (configuration not stated) | 8.77 |
| CCC(CC)C(O)CNC(=O)Cc1c[nH]c2ncccc12 (configuration not stated) | 0.476 |
| O=S(=O)(c1cccc(Cl)c1)N1CCCC(Cn2cncn2)C1 (configuration not stated) | -7.21 |
| Brc1cnc(NCCCOCC2CCOC2)nc1 (configuration not stated) | -2.15 |
| Cc1ccccc1C(C)NC(=O)CN1CCN(Cc2cccs2)CC1 (configuration not stated) | 48.9 |
| CC(NCCc1nccn1Cc1ccccc1)c1ccsc1 (configuration not stated) | 8.4 |
| CC(Oc1cccc(F)c1)C(=O)N(CC(N)=O)C1CCCC1 (configuration not stated) | -1.21 |
| CCOc1ccc2c(c1)C=C(C(=O)NC(C)Cn1cccn1)CO2 (configuration not stated) | 6.95 |
| CN(C)c1cc(CNC(=O)C2COc3ccccc3O2)ccn1 (configuration not stated) | 2.5 |
| NS(=O)(=O)CCNC(=O)c1cc2ccccc2nc1N1CCCC1 | -10.7 |
| COc1ccc(CNC(=O)NC2CCN(CC3CCCC3)CC2)cn1 | -8.01 |
| Cc1ccc(S(=O)(=O)N2CC[C@@H](O)C2)c(F)c1 | -10.2 |
| CC(C)(C)n1ncc2c(=O)[nH]c(N3CCC4(CCCCC4)C3)nc21 | -7.72 |
| O=C(NCCc1ccn(-c2ccc(F)cc2)n1)C1CCCO1 (configuration not stated) | -0.198 |
| CN(c1c(F)cccc1F)S(=O)(=O)c1cc2c(c(C(=O)O)c1)OCCO2 | -7.57 |
| CC(C)n1cc(S(=O)(=O)N2CCCC(N3CCCCC3)C2)cn1 (configuration not stated) | 2.78 |
| CCc1nc(CCNC(=O)C2CC2)sc1C | -14.1 |
| Cc1nc(CN2CCC(CNC(=O)CCC3CCCC3)CC2)oc1C | -1.29 |

| SMILES | cytotoxicity at 10 µM [%] |
| --- | --- |
| O=C(Cc1ccc2c(c1)CCC2)N1CCCC1Cn1cccn1 (configuration not stated) | -139 |
| O=C(c1cc2ccccc2c(=O)[nH]1)N1CCN(CCO)CC1 | 4.96 |
| COc1ncc(C)cc1NC(=O)CCc1ccccn1 | -9.58 |
| Cc1nc(C(C)(C)C)sc1C(=O)NCCn1cccn1 | -3.17 |
| CCN(C(=O)c1cccc2c1OCO2)c1ccc(Br)cn1 | 3.44 |
| O=c1n(CCSCCOc2ccc(Br)cc2)nc2ccccn12 | 10 |
| Cc1noc(C)c1CN(C)C(=O)CCOc1ccc(Cl)cc1 | -2.51 |
| CCCN1CCCN(C(=O)c2oc(C)nc2C)CC1 | 24.3 |
| CCOCc1ccccc1NC(=O)NCC(c1cnn(C)c1)N(C)C (configuration not stated) | 3.96 |
| Cc1ccc(CNCCCNS(C)(=O)=O)c(Br)c1 | 3.36 |
| CN(CCNC(=O)Nc1nccs1)Cc1ccc(F)cc1 | -1.32 |
| CCCNC(=O)C(C)NC(=O)CCc1ccccc1Br (configuration not stated) | 14.5 |
| Cc1ccn(-c2ccccc2NCc2ccccn2)n1 | -9.99 |
| Cc1cc(=O)n2ncnc2n1CC(O)c1ccccc1Cl (configuration not stated) | 1.67 |
| Cn1cccc1C(=O)N1C[C@H]2CN(CC3CC3)C(=O)[C@H]2C1 | -103 |
| CN1CCN(S(C)(=O)=O)Cc2cccnc21 | -112 |
| CCn1cc2c(n1)C(COC)CN(Cc1ccccn1)C2 (configuration not stated) | -3.73 |
| Cc1ncc(-c2ccnc(NC3CC3)n2)c(-c2cccnc2)n1 | -14.2 |
| COCCN1CCN(C(=O)c2ccc(C)cc2OC)[C@H]2CS(=O)(=O)C[C@H]21 | -3.81 |
| COCC(Nc1ncnc2c1CCNCC2)c1ccccn1 (configuration not stated) | 0.565 |
| O=c1cc(N2CCCCC2)cnn1C[C@H](O)CO | 2.04 |
| Cc1nc(C)c(CC(=O)N2C[C@@H](C(=O)O)[C@H](c3ccccc3C)C2)s1 | -120 |
| CCCOC(=O)N1CCCC2(CCN(Cc3cccc(C#N)c3)C2)C1 (configuration not stated) | -4.59 |

| SMILES | cytotoxicity at 10 µM [%] |
| --- | --- |
| Nc1cc(-c2ccc(C(=O)O)cc2O)c2cc[nH]c2n1 | 10.3 |
| Cc1nccn1C1(C(=O)O)CCN(Cc2ccc3occc3c2)CC1 | -1.61 |
| O=C(CCn1cc(Cl)cn1)N1CCC2(CC1)OCCCC2O (configuration not stated) | -135 |
| CCC(C)N(Cc1ccsc1)C(=O)c1ccc(CO)cc1 (configuration not stated) | 4.26 |
| O=C(c1ccc(S(=O)(=O)NCc2ccon2)cc1)N1CCOCC1 | 3.08 |
| CN(Cc1ncc[nH]1)S(=O)(=O)c1cccc(C(=O)N2CCOCC2)c1 | -9.5 |
| c1ccc(-c2noc3c2CN(CC2CC2)CC3)cc1 | -13.2 |
| Cn1ncc(NC(=O)c2noc3c2CCCC3)c1C(N)=O | 5.8 |
| O=C(c1ccc(F)cc1F)N1CC[C@H](O)[C@@H](N2CCOCC2)CC1 | 2.62 |
| CC(C)CN1CCN(C(=O)CCn2cccn2)CC1 | -5.45 |
| Cc1nn(C)c(Cl)c1C1CCCN1C(=O)c1cc(C2CC2)on1 (configuration not stated) | -13.3 |
| O=C(O)c1cc(S(=O)(=O)N2CCOc3ccccc32)ccc1Br | -3.39 |
| CC(O)CN1CCN(C(=O)c2cc(Cl)cc3cccnc23)CC1 (configuration not stated) | -1.78 |
| CCc1ccc(C(=O)NCc2ccnc(N3CCN(C)CC3)c2)o1 | -9.07 |
| CCc1ccc(C(=O)NC2CCc3nc(C)cn3C2)o1 (configuration not stated) | -8.45 |
| Cc1noc(C(C)C)c1C(=O)NCC(c1cccs1)N(C)C (configuration not stated) | -14.5 |
| Cc1[nH]ncc1C(=O)N1CCCC1c1noc(C2CC2)n1 (configuration not stated) | -18.1 |
| CC(=O)Nc1nc(C(=O)N2CCCC2c2noc(C3CC3)n2)cs1 (configuration not stated) | -10.5 |
| O=C(c1cnn2cccnc12)N1CCCC(n2ccnc2)C1 (configuration not stated) | -29.7 |
| Cc1nn2cccnc2c1C(=O)N1CCCC(n2ccnc2C)C1 (configuration not stated) | -9.53 |
| COc1ccc(C(=O)N2CCCC(n3cc(C)cn3)C2)c(F)c1 (configuration not stated) | -10.2 |
| Cc1ncncc1C(=O)N1CCCC(n2cccn2)C1 (configuration not stated) | -4.77 |
| O=C(c1ccn(-c2ccccc2)n1)N1CCCC(n2cccn2)C1 (configuration not stated) | -10.8 |

| SMILES | cytotoxicity at 10 µM [%] |
| --- | --- |
| CN(Cc1ccccc1)CC(O)Cn1cnc2ccccc2c1=O (configuration not stated) | -5.02 |
| COc1cccc(-n2nnc(C(=O)N3CCCC3)c2C)c1 | -5.41 |
| CN(Cc1ccccc1O)C(=O)NC1CCCN(c2ncccn2)C1 (configuration not stated) | -0.421 |
| CCc1nc(CC(=O)N2CCCC2Cn2cccn2)cs1 (configuration not stated) | -2.6 |
| Cn1cc(C(=O)CC2CCCN2C(=O)c2cncc3ccccc23)cn1 (configuration not stated) | 4.11 |
| CCN1CCC(NC(=O)CN2CCCC2Cn2nc(C)cc2C)CC1 (configuration not stated) | -6.83 |
| CCN1CCN(C(=O)NCCOc2ccc3c(c2)OCO3)CC1 | -4.59 |
| CCOc1ccccc1-c1noc(CN2CCCC(O)C2)n1 (configuration not stated) | -3.85 |
| CCOC(=O)CSc1nnc([C@@H](N)C(C)C)o1 | 0.979 |
| FC(F)(F)c1nc(C2CCNCC2)no1 | 5.88 |
| CO[C@@H]1CCN(c2nnc(C)s2)C[C@@H]1Cc1cccc(C)c1 | 11.8 |
| CN(Cc1ccco1)Cc1cnc2n1CCN(c1ncccn1)CC2 | -0.603 |
| Cc1ccc2c(n1)N(CC(C)C)CCN(C(=O)Cc1ccccn1)C2 | 12.7 |
| CC(C)CN1CCS(=O)(=O)[C@@H]2CCN(S(=O)(=O)CC(C)C)CC[C@@H]21 | 11.3 |
| O=C(NCc1cccnc1)N1CCC2(CC(=O)N(c3ccsc3)C2)C1 (configuration not stated) | -0.125 |
| Cc1cccc(CN2C[C@@H](C)[C@@]3(CCN(CC(=O)N(C)C)C3=O)C2)c1 | -0.979 |
| CN1CCc2cc(C(=O)N(C)C)c(NCC3CC3)nc2CC1 | 7.8 |
| CCO[C@@H]1CN(S(=O)(=O)c2cn(C)cn2)[C@@H]2CCCO[C@@H]21 | -146 |
| NC(=O)N1CCC2(CC1)CN(Cc1cccnc1)C(=O)CO2 | 3.63 |
| CCC(=O)N1CC[C@@H]2[C@H](CC1)N(Cc1cccc(C)n1)CCS2(=O)=O | -1.31 |
